Measurements: PMC9574854 (Journal of Medicinal Chemistry, 2022)

Assays:
PfGSK3 = target: T1, PfGSK3 (Plasmodium falciparum, UniProt O77344); test: KinaseSeeker split luciferase assay on PfGSK3; type: biochemical; settings: for fold increase in potency on PfGSK3: compared to IKK16; for activity on PfGSK3, in words: screen at 1 μM
T1 sequence (O77344 1-440): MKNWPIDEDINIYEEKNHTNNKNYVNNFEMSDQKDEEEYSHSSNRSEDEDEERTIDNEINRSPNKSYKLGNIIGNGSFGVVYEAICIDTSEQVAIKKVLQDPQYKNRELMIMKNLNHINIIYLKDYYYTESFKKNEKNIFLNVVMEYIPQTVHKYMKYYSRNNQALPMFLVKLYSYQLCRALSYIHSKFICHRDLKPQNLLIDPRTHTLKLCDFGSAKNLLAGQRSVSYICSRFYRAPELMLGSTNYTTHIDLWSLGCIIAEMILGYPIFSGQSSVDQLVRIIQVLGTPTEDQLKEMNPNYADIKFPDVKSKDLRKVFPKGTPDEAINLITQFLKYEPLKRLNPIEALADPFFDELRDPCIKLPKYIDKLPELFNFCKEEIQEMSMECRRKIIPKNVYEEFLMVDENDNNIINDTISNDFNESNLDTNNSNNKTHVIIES
How it was run: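 Split-luciferase binding assay: lysate with Cfluc-PfGSK3 fusion plus Fos-Nfluc, incubated 2 h with test compound in DMSO (or DMSO control) and a kinase-specific probe. Luminescence was read immediately after luciferin reagent. % inhibition = (control − sample)/control × 100. Compounds were first counter-screened against split luciferase, then screened at 1 μM.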

PfPK6 = target: T2, PfPK6 (Plasmodium falciparum, UniProt Q8IDW1); test: KinaseSeeker split luciferase assay on PfPK6; type: biochemical; settings: for LE PfPK6 (ligand efficiency): PfPK6 pIC50/number of heavy atoms in the molecule; for activity on PfPK6, in words: screen at 1 μM; for selectivity (preference) for PfPK6 over PfGSK3: ratio of IC50 values; for remaining activity at 1 µM: read-out: PfPK6 PoC@1 μM
T2 sequence (Q8IDW1 1-305): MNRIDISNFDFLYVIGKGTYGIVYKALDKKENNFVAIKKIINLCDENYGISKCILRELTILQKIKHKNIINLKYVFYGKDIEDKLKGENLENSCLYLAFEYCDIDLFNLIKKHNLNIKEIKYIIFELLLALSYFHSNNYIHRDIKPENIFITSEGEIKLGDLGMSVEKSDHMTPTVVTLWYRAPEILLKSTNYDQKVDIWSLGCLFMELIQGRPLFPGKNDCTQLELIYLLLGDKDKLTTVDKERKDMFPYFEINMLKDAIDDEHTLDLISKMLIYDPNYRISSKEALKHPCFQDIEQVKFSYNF

[1] = rats, in words; cited from earlier work
468 human kinases = test: DiscoverX KINOMEscan panel, selectivity score; type: binding; settings: for no. of kinase hits: 1 μM, 468 human kinases, PoC ≤10% (>90% inhibition); for reduction in selectivity: S10 (1 μM) compared to IKK16
[2] = in words; cited from earlier work
HepG2 cells = test: HepG2 CellTiter-Glo cytotoxicity assay; type: cell-based, human; settings: HepG2, 2 μM
How it was run: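 HepG2 cells were grown in DMEM with 10% FBS, 1% NEAA and 1% L-glutamine, without antibiotics. They were seeded at 4000 cells/well and left overnight at 37 °C, 5% CO₂. Test compound was added at 200 nM or 2 μM, in quadruplicate, with DMSO held constant, for 48 h. Viability was read by CellTiter-Glo 2 luminescence. % viability is the average of two experiments.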

## CN1CCN(CCCNC(=O)c2ccc(Nc3nccc(-c4cc5ccccc5s4)n3)cc2)CC1 [Compound 9f, 4-((4-(Benzo[b]thiophen-2-yl)pyrimidin-2-yl)amino)-N-(3-(4-methylpiperazin-1-yl)propyl)benzamide]
PfGSK3
  fold increase in potency on PfGSK3: 2 fold
PfPK6; compared to IKK16
  fold increase in potency on PfPK6: ~3 fold

## O=C(c1ccc(Nc2nccc(-c3cc4ccccc4s3)n2)cc1)N1CCC(N2CCCC2)CC1 [IKK16, reference compound]
[1]
  oral bioavailability: orally bioavailable
PfPK6
  LE PfPK6 (ligand efficiency): 0.26
468 human kinases
  no. of kinase hits: 41
[2]
  toxicity in a resazurin-based cell viability assay: low toxicity

## O=C(NC1CC1)c1ccc(Nc2nccc(-c3cc4ccccc4s3)n2)cc1 [Compound 9j, 4-((4-(Benzo[b]thiophen-2-yl)pyrimidin-2-yl)amino)-N-cyclopropylbenzamide]
PfGSK3
  fold increase in potency on PfGSK3: roughly 2 fold

## O=C(c1ccc(Nc2nccc(-c3cc4ccccc4s3)n2)cc1)N1CCC(N2CCCCC2)CC1 [Compound 9b, [1,4′-Bipiperidin]-1′-yl(4-((4-(benzo[b]thiophen-2-yl)pyrimidin-2-yl)amino)phenyl)methanone]
PfPK6; compared to IKK16
  fold increase in potency on PfPK6: ~4 fold

## Cn1cc(NC(=O)c2ccc(Nc3nccc(-c4cc5ccccc5s4)n3)cc2)cn1 [Compound 9k, 4-((4-(Benzo[b]thiophen-2-yl)pyrimidin-2-yl)amino)-N-(1-methyl-1H-pyrazol-4-yl)benzamide]
PfGSK3
  activity on PfGSK3, in words: no activity
PfPK6
  activity on PfPK6, in words: no activity

## Cc1cnc(Nc2ccc(C(=O)N3CCC(N4CCCC4)CC3)cc2)nc1-c1cc2ccccc2s1 [Compound 18n, (4-((4-(Benzo[b]thiophen-2-yl)-5-methylpyrimidin-2-yl)amino)phenyl)(4-(pyrrolidin-1-yl)piperidin-1-yl)methanone]
HepG2 cells
  more cytotoxicity than IKK16: ~40%
PfPK6; compared to IKK16
  fold increase in potency on PfPK6: 9 fold
PfPK6
  selectivity (preference) for PfPK6 over PfGSK3: ~16 fold
468 human kinases
  no. of kinase hits: 100
  reduction in selectivity: ~2 fold

## O=C(NCCCN1CCOCC1)c1ccc(Nc2nccc(-c3cc4ccccc4s3)n2)cc1 [Compound 9g, 4-((4-(Benzo[b]thiophen-2-yl)pyrimidin-2-yl)amino)-N-(3-morpholinopropyl)benzamide]
468 human kinases
  no. of kinase hits: 32

## c1ccc(CNc2nccc(-c3cc4ccccc4s3)n2)cc1 [Compound 4h, 4-(Benzo[b]thiophen-2-yl)-N-benzylpyrimidin-2-amine]
PfGSK3
  activity on PfGSK3, in words: inactive
PfPK6
  remaining activity at 1 µM: 100%
  activity on PfPK6, in words: inactive

## O=C(c1ccc(Nc2ncc(Cl)c(-c3cc4ccccc4s3)n2)cc1)N1CCC(N2CCCC2)CC1 [Compound 18r, (4-((4-(Benzo[b]thiophen-2-yl)-5-chloropyrimidin-2-yl)amino)phenyl)(4-(pyrrolidin-1-yl)piperidin-1-yl)methanone]
PfPK6; compared to IKK16
  fold increase in potency on PfPK6: 20 fold
PfPK6
  selectivity (preference) for PfPK6 over PfGSK3: 9 fold
468 human kinases
  no. of kinase hits: 88
  reduction in selectivity: ~2 fold

## Cc1ccc(-c2nc(Nc3ccc(C(=O)NCCCN4CCOCC4)cc3)ncc2Cl)s1 [Compound 23f, 4-((5-Chloro-4-(5-methylthiophen-2-yl)pyrimidin-2-yl)amino)-N-(3-morpholinopropyl)benzamide]
PfGSK3
  IC50: < 100 nM

## O=C(O)c1ccc(Nc2nccc(-c3cc4ccccc4s3)n2)cc1 [Compound 6, 4-((4-(Benzo[b]thiophen-2-yl)pyrimidin-2-yl)amino)benzoic acid]
PfPK6
  remaining activity at 1 µM: 100%

## Clc1cccc(Nc2nccc(-c3cc4ccccc4s3)n2)c1 [Compound 4c, 4-(Benzo[b]thiophen-2-yl)-N-(3-chlorophenyl)pyrimidin-2-amine]
PfPK6
  remaining activity at 1 µM: 100%

## c1ccc(Nc2nccc(-c3cc4ccccc4s3)n2)cc1 [Compound 4a, 4-(Benzo[b]thiophen-2-yl)-N-phenylpyrimidin-2-amine]
PfGSK3
  activity on PfGSK3, in words: failed to inhibit
PfPK6
  remaining activity at 1 µM: 100%
  activity on PfPK6, in words: failed to inhibit

## O=C(c1ccc(Nc2nccc(-c3cccs3)n2)cc1)N1CCC(N2CCCC2)CC1 [Compound 18c, (4-(Pyrrolidin-1-yl)piperidin-1-yl)(4-((4-(thiophen-2-yl)pyrimidin-2-yl)amino)phenyl)methanone]
PfGSK3
  activity on PfGSK3, in words: inactivity

## O=C(c1ccc(Nc2nccc(-c3ccc(COCC(F)(F)F)s3)n2)cc1)N1CCC(N2CCCC2)CC1 [Compound 18m, (4-(Pyrrolidin-1-yl)piperidin-1-yl)(4-((4-(5-((2,2,2-trifluoroethoxy)methyl)thiophen-2-yl)pyrimidin-2-yl)amino)phenyl)methanone]
PfPK6; compared to its alcohol counterpart (18l)
  fold increase in potency on PfPK6: ~2 fold

## COc1ccccc1Nc1nccc(-c2cc3ccccc3s2)n1 [Compound 4g, 4-(Benzo[b]thiophen-2-yl)-N-(2-methoxyphenyl)pyrimidin-2-amine]
PfPK6
  remaining activity at 1 µM: 100%

## Cc1ccc(-c2nc(Nc3ccc(C(=O)N4CCC(N5CCCC5)CC4)cc3)ncc2C)s1 [Compound 23a, (4-((5-Methyl-4-(5-methylthiophen-2-yl)pyrimidin-2-yl)amino)phenyl)(4-(pyrrolidin-1-yl)piperidin-1-yl)methanone]
PfGSK3
  activity on PfGSK3, in words: did not reach our threshold

## O=C(c1ccc(Nc2nccc(-c3ccc(-c4ccccc4)s3)n2)cc1)N1CCC(N2CCCC2)CC1 [Compound 18k, (4-((4-(5-Phenylthiophen-2-yl)pyrimidin-2-yl)amino)phenyl)(4-(pyrrolidin-1-yl)piperidin-1-yl)methanone]
PfGSK3
  activity on PfGSK3, in words: inactive

## O=C(NCCCN1CCOCC1)c1ccc(Nc2ncc(Cl)c(-c3ccc(Cl)s3)n2)cc1 [Compound 23e, 4-((5-Chloro-4-(5-chlorothiophen-2-yl)pyrimidin-2-yl)amino)-N-(3-morpholinopropyl)benzamide]
PfGSK3
  IC50: < 100 nM
468 human kinases
  no. of kinase hits: 64
468 human kinases; compared to 23d, from 103 to 64 kinase hits
  reduction of promiscuity (kinase hits): ~40%

## Cc1cnc(Nc2ccc(C(=O)NCCCN3CCOCC3)cc2)nc1-c1ccc(Cl)s1 [Compound 23g, 4-((4-(5-Chlorothiophen-2-yl)-5-methylpyrimidin-2-yl)amino)-N-(3-morpholinopropyl)benzamide]
PfGSK3
  activity on PfGSK3, in words: did not show significant activity

## O=C(c1ccc(Nc2ncc(Cl)c(-c3ccc(Cl)s3)n2)cc1)N1CCC(N2CCCC2)CC1 [Compound 23d, (4-((5-Chloro-4-(5-chlorothiophen-2-yl)pyrimidin-2-yl)amino)phenyl)(4-(pyrrolidin-1-yl)piperidin-1-yl)methanone]
468 human kinases
  no. of kinase hits: 103

## O=C(c1ccc(Nc2nccc(-c3ccco3)n2)cc1)N1CCC(N2CCCC2)CC1 [Compound 18e, (4-((4-(Furan-2-yl)pyrimidin-2-yl)amino)phenyl)(4-(pyrrolidin-1-yl)piperidin-1-yl)methanone]
PfGSK3
  activity on PfGSK3, in words: inactive
PfPK6; compared to thiophene 18c
  fold decrease in potency on PfPK6: more than 3 fold

## Clc1ccccc1Nc1nccc(-c2cc3ccccc3s2)n1 [Compound 4d, 4-(Benzo[b]thiophen-2-yl)-N-(2-chlorophenyl)pyrimidin-2-amine]
PfPK6
  remaining activity at 1 µM: 100%

## COc1cccc(Nc2nccc(-c3cc4ccccc4s3)n2)c1 [Compound 4f, 4-(Benzo[b]thiophen-2-yl)-N-(3-methoxyphenyl)pyrimidin-2-amine]
PfPK6
  remaining activity at 1 µM: 100%

## O=C(c1ccc(Nc2nccc(-c3ccc(Cl)s3)n2)cc1)N1CCC(N2CCCC2)CC1 [Compound 18j, (4-((4-(5-Chlorothiophen-2-yl)pyrimidin-2-yl)amino)phenyl)(4-(pyrrolidin-1-yl)piperidin-1-yl)methanone]
PfPK6
  LE PfPK6 (ligand efficiency): 0.30
